Measurements from ChEMBL document CHEMBL1129044, “Potent, selective tetrahydro-beta-carboline antagonists of the serotonin 2B (5HT2B) contractile receptor in the rat stomach fundus” (J Med Chem, 1996).

Assays:
[1] = target: 5-hydroxytryptamine receptor 2B (Rattus norvegicus) (UniProt P30994); experiment: Binding affinity analysed for 5-HT 2B receptor in rat stomach fundus; assay type: tissue-based
In short: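 Rat stomach fundus strips (5HT2B): isometric contraction recorded as grams of force. Control cumulative serotonin concentration–response curve, then 1 h incubation with a single antagonist concentration per tissue, then serotonin curve repeated. K_B = [B]/(dose ratio − 1), where dose ratio is agonist ED50 with antagonist over control ED50. Reported as −log K_B.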

[2] = target: T1, 5-hydroxytryptamine receptor 2A (Rattus norvegicus, UniProt P14842); experiment: Binding affinity for 5-HT 2A in rat […]; assay type: tissue-based
[3] = target: Serotonin receptor 2a and 2b (5HT2A and 5HT2B) (Rattus norvegicus) (UniProt P30994+P14842); experiment: Relative binding to serotonin receptors 5-HT-2B and 5-HT-2A (Ratio of […] Ki); assay type: protein assay
[4] = target: 5-HT2C receptor (Mus musculus); experiment: Binding affinity towards 5-HT 2C receptor of mouse
Rattus norvegicus = species on record: Rattus norvegicus; experiment: Relative binding to serotonin receptors 5-HT-2B to 5-HT2C (Ratio of […] Ki)
[5] = target: 5-hydroxytryptamine receptor 2A (Rattus norvegicus) (UniProt P14842)
[6] = target: 5-hydroxytryptamine receptor 2A (Rattus norvegicus) (UniProt P14842); remark: listed apart in the source
[7] = target: T1, 5-hydroxytryptamine receptor 2A; experiment: Binding affinity analysed on 5-HT 2A in rat […].; assay type: tissue-based
[8] = target: 5-hydroxytryptamine receptor 2A (Rattus norvegicus) (UniProt P14842); experiment: Binding affinity analysed towards 5-HT 2A in rat jugular vein
In short: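 Rat external jugular vein (5HT2A), cannulated in situ and kept in Krebs' bicarbonate buffer; isometric contraction recorded. Control cumulative serotonin curve, 1 h with one antagonist concentration per tissue, serotonin curve repeated. K_B = [B]/(dose ratio − 1) from the agonist ED50 shift. Expressed as −log K_B.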

Serotonin receptor 2a and 2b (5HT2A and 5HT2B) (Rattus norvegicus), sequence (P14842 whole entry, looked up): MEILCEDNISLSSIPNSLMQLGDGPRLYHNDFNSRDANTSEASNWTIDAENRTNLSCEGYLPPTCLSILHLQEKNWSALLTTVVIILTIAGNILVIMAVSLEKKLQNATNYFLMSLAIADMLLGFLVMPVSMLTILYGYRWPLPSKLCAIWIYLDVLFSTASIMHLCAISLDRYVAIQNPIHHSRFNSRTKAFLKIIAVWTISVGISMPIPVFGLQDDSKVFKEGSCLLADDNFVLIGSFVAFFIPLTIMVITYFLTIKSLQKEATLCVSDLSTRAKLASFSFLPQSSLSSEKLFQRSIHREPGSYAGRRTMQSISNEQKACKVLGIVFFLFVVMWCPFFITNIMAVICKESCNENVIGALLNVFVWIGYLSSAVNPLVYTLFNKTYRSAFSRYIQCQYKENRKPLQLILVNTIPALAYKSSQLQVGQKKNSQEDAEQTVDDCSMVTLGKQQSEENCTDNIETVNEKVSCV
Serotonin receptor 2a and 2b (5HT2A and 5HT2B) (Rattus norvegicus), sequence (P30994 whole entry, looked up): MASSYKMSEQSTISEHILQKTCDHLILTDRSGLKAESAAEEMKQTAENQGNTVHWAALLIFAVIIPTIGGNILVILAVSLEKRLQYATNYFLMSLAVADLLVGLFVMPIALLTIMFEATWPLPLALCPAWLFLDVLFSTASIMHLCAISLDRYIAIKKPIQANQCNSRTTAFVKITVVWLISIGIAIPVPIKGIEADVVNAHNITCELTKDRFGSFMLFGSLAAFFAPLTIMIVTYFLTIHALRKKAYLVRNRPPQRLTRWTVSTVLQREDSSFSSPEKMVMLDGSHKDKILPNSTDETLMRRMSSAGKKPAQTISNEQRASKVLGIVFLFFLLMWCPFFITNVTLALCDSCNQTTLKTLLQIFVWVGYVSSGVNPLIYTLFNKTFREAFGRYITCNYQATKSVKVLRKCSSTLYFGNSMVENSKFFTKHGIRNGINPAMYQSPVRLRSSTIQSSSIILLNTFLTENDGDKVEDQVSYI
T1 sequence (P14842 whole entry): as the sequence (P14842 whole entry, looked up) above
5-hydroxytryptamine receptor 2A (Rattus norvegicus), sequence (P14842 whole entry): as the sequence (P14842 whole entry, looked up) above
5-hydroxytryptamine receptor 2B (Rattus norvegicus), sequence (P30994 whole entry): as the sequence (P30994 whole entry, looked up) above

SMILES | -Log KB [1] | other results
Cn1ccc2cc3c(cc21)CCN3C(=O)Nc1cccnc1 | 8.48 | –
COc1ccc(CC2NCCc3c2[nH]c2c(Br)c(C)ccc32)cc1OC (stereo unspecified) | 9.02 | Ki [2]: 2.95 nM; Ratio [3]: 3.09; Ki [4]: 2.04 nM; Ratio (Rattus norvegicus): 2.14
COc1ccc(CC2NCCc3c2[nH]c2cc(C)c(C)cc32)cc1OC (stereo unspecified) | 9.71 | Ki [2]: 4.68 nM
COc1ccc(OC)c(CC2NCCc3c2[nH]c2ccccc32)c1 (stereo unspecified) | 7.75 | –
Clc1ccc2c(c1)C1CCNC(Cc3cccc4ccccc34)C1N2 (stereo unspecified) | 9.16 | –
COc1ccc(CC2NCCc3c2[nH]c2c(C)c(C)ccc32)cc1OC (stereo unspecified) | 10.1 | Ki [2]: 8.71 nM; Ratio [3]: 115; Ki [4]: 7.76 nM; Ratio (Rattus norvegicus): 102
Cc1ccc(CC2NCCc3c2[nH]c2ccccc32)cc1 (stereo unspecified) | 7.84 | –
COc1cc(CC2NCCc3c2[nH]c2ccccc32)cc(OC)c1OC (stereo unspecified) | 8.1 | –
Cc1ccc2[nH]c3c(c2c1)CCNC3Cc1cccc(C(F)(F)F)c1 (stereo unspecified) | 8.91 | –
Clc1ccc(CC2NCCc3c2[nH]c2ccccc32)cc1Cl (stereo unspecified) | 8.22 | –
c1ccc2c3c([nH]c2c1)[C@@H]1C[C@@H]2CCCC[C@H]2CN1CC3 | 7.26 | –
COc1ccc2[nH]c3c(c2c1)CCNC3Cc1ccc(OC)c(OC)c1 (stereo unspecified) | 8.48 | –
COc1ccc(CC2NCCc3c2[nH]c2ccc(C)cc32)c(Cl)c1OC (stereo unspecified) | 9.8 | Ki [2]: 19.5 nM; -Log KB [5]: 8.14
CCOc1ccc(CC2NCCc3c2[nH]c2ccccc32)cc1OCC (stereo unspecified) | 8.57 | –
COc1ccc(CCC2NCCc3c2[nH]c2ccccc32)cc1OC (stereo unspecified) | 7.07 | –
c1ccc2c3c([nH]c2c1)CNCC3 | < 5.52 | –
Cc1ccc2[nH]c3c(c2c1)CCNC3Cc1cc(F)cc(F)c1 (stereo unspecified) | 9.05 | –
COc1ccc(CC2NCCc3c2[nH]c2ccccc32)cc1 (stereo unspecified) | 8.09 | –
COc1ccc(CC2NCCc3c2[nH]c2c(F)cc(F)cc32)cc1OC (stereo unspecified) | 9.6 | –
COC1=CC=C(CC2NCCc3c2n(C)c2ccc(C)cc32)CC1OC (stereo unspecified) | < 7.52 | –
COc1ccc(CC2NCCc3c2[nH]c2ccc(C(C)C)cc32)cc1OC (stereo unspecified) | 8.5 | –
COc1ccc(CC2NCCc3c2[nH]c2ccccc32)c(Cl)c1OC (stereo unspecified) | 9.27 | –
Cc1cc(NC(=O)Nc2ccc3c(ccn3C)c2)sn1 | 7.95 | –
COC(=O)[C@@H]1[C@H]2C[C@H]3c4[nH]c5ccccc5c4CCN3C[C@@H]2CC[C@@H]1O | 6.92 | -Log KB [6]: 6.37
Brc1cccc2c1NC1C(Cc3cccc4ccccc34)NCCC21 (stereo unspecified) | 9.1 | –
CCc1ccc2c(c1)C1CCNC(Cc3cccc4ccccc34)C1N2 (stereo unspecified) | 9.65 | –

SMILES | -Log KB [1] | other results
CCCc1ccc2[nH]c3c(c2c1)CCNC3Cc1ccc(OC)c(OC)c1 (stereo unspecified) | 8.64 | –
COc1ccc(CC2NCCc3c2[nH]c2ccc(C)cc32)c([N+](=O)[O-])c1OC (stereo unspecified) | 9.16 | –
COc1ccc(CC2c3c(c4cc(C)ccc4n3C)CCN2C)c(Cl)c1OC (stereo unspecified) | < 7.52 | –
O=C(O)c1ccc2c(c1)C1CCNC(Cc3cccc4ccccc34)C1N2 (stereo unspecified) | < 7.5 | –
COc1ccc(CC2NCCc3c2[nH]c2ccc(I)cc32)cc1OC (stereo unspecified) | 9.52 | –
Cc1ccc2[nH]c3c(c2c1)CCN(C)C3Cc1cccc2ccccc12 (stereo unspecified) | 7.52 | –
COc1ccc(CC2NCCc3c2[nH]c2ccc(-c4ccccc4)cc32)cc1OC (stereo unspecified) | < 7 | –
COc1ccc(CC2NCCc3c2[nH]c2ccc(Br)cc32)cc1OC (stereo unspecified) | 8.8 | –
COc1ccc(CN2CCc3c([nH]c4ccccc34)C2)cc1OC | < 5.52 | –
COc1cc(CC2NCCc3c2[nH]c2ccc(C)cc32)cc(N)c1OC (stereo unspecified) | 8.89 | –
COc1cc(CC2NCCc3c2[nH]c2ccc(C)cc32)cc(I)c1OC (stereo unspecified) | 8.12 | –
CN1CC[C@@H]2CN3CCc4cccc(c43)[C@@H]2C1 | 7.34 | Ki [7]: 631 nM
COc1ccc(CC2NCCc3c2[nH]c2ccccc32)cc1OC (stereo unspecified) | 9.17 | -Log KB [8]: 7.43; Ki [2]: 66.1 nM; Ratio [3]: 97.7; Ki [4]: 126 nM; Ratio (Rattus norvegicus): 186
COc1ccc(CC2NCCc3c2[nH]c2ccc(C)cc32)c(N)c1OC (stereo unspecified) | 9.02 | –
Cc1ccc2c(c1Br)NC1C(Cc3cccc4ccccc34)NCCC21 (stereo unspecified) | 8.56 | –
COc1cccc2c1NC1C(Cc3cccc4ccccc34)NCCC21 (stereo unspecified) | 9.72 | –
COc1ccc(CC2(C)NCCc3c2[nH]c2ccc(C)cc32)cc1OC (stereo unspecified) | < 7.52 | –
COc1ccc(CC2NCCc3c2[nH]c2ccc(C)cc32)c(Br)c1OC (stereo unspecified) | 9.7 | Ki [2]: 16.6 nM; Ratio [3]: 83.2; Ki [4]: 18.6 nM; Ratio (Rattus norvegicus): 93.3
COc1ccc2c3c([nH]c2c1)C(Cc1ccc(OC)c(OC)c1)NCC3 (stereo unspecified) | 7.31 | –
COc1ccc(CC2NCCc3c2[nH]c2cc(C)cc(C)c32)cc1OC (stereo unspecified) | 9.34 | –
COc1ccc(CC2NCCc3c2[nH]c2ccc(Cl)cc32)cc1OC (stereo unspecified) | 8.36 | –
COc1cccc(CC2NCCc3c2[nH]c2ccccc32)c1 (stereo unspecified) | 8.04 | –
COc1ccc(CC2NCCc3c2[nH]c2c(Br)cc(C)cc32)cc1OC (stereo unspecified) | 8.92 | –
COc1ccc(CC2NCC(C)c3c2[nH]c2c(C)cccc32)cc1OC (stereo unspecified) | 9.29 | –
COc1ccc(CC2NCCc3c2[nH]c2ccc(C)cc32)cc1OC (stereo unspecified) | – | Ki [2]: 22.4 nM
Cc1cc(Br)c2c(c1)C1CCNC(Cc3cccc4ccccc34)C1N2 (stereo unspecified) | 8.82 | –

SMILES | -Log KB [1] | other results
COc1cc2c(cc1OC)CN1CCc3c([nH]c4ccccc34)[C@@H]1C2 | < 6.52 | –
COc1ccc(CC2NCCc3c2[nH]c2c(C)cc(C)cc32)cc1OC (stereo unspecified) | 9.61 | –
COc1ccc(CC2c3[nH]c4ccc(C)cc4c3CCN2C)c(Cl)c1OC (stereo unspecified) | 8.4 | –
COc1ccc(CC2NCCc3c2[nH]c2ccc(F)cc32)cc1OC (stereo unspecified) | 8.49 | –
COc1ccc(CC2NCCc3c2[nH]c2ccc(SC)cc32)cc1OC (stereo unspecified) | 9.56 | –
c1ccc(CC2NCCc3c2[nH]c2ccccc32)cc1 (stereo unspecified) | 7.61 | –
CCCCc1ccc2[nH]c3c(c2c1)CCNC3Cc1ccc(OC)c(OC)c1 (stereo unspecified) | < 7.5 | –
Cc1ccc2[nH]c3c(c2c1)CCNC3CC1CCCCC1 (stereo unspecified) | 8.32 | –
COc1ccc(CC2NCCc3c2[nH]c2ccc(C)cc32)cc1F (stereo unspecified) | 9.42 | –
CCc1ccc2[nH]c3c(c2c1)CCNC3Cc1ccc(OC)c(OC)c1 (stereo unspecified) | 9.46 | –
COc1ccc(CC2NCCc3c2[nH]c2c3ccc3ccccc32)cc1OC (stereo unspecified) | 9.22 | –
COc1ccc(CC2NCCc3c2[nH]c2ccc(C)c(F)c32)cc1OC (stereo unspecified) | 9.3 | –
c1ccc2c3c([nH]c2c1)C(Cc1ccc2c(c1)OCO2)NCC3 (stereo unspecified) | 8.4 | –
COc1ccc(CC2NCCc3c2[nH]c2c(C)cccc32)cc1OC (stereo unspecified) | 9 | –
Cn1ccc2cc(NC(=O)Nc3cccnc3)ccc21 | 7.4 | Ki [2]: > 6310 nM; Ratio [3]: > 158; Ratio (Rattus norvegicus): 3.5
COc1ccc(C2NCCc3c2[nH]c2ccccc32)cc1OC (stereo unspecified) | < 6.53 | –
COc1ccc(CC2NCCc3c2[nH]c2ccc(C4CCCCC4)cc32)cc1OC (stereo unspecified) | < 7.5 | –
COc1cc(CC2NCCc3c2[nH]c2ccc(C)cc32)cc([N+](=O)[O-])c1OC (stereo unspecified) | 8.55 | –
Cc1ccc2[nH]c3c(c2c1)CCNC3Cc1ccc(C)c(C)c1 (stereo unspecified) | 9.06 | –
c1ccc2c(CC3NCCc4c3[nH]c3ccccc43)cccc2c1 (stereo unspecified) | 9.35 | –
c1ccc2cc(CC3NCCc4c3[nH]c3ccccc43)ccc2c1 (stereo unspecified) | 7.84 | –
Cc1ccc2[nH]c3c(c2c1)CCNC3Cc1ccc(F)c(F)c1 (stereo unspecified) | 8.47 | –
COc1ccc(CC2NCCc3c2[nH]c2ccc(OCc4ccccc4)cc32)cc1OC (stereo unspecified) | 6.73 | –
COc1ccc(CC2NCCc3c2[nH]c2ccc(C)cc32)cc1O (stereo unspecified) | 9.23 | –
